Data taken from ChEMBL document CHEMBL5260843 (J Med Chem, 2019).
The source made the active and inactive calls. The rule behind the calls is not given here.

Columns and labels:
[1] = Metabolic stability in dog liver microsomes assessed as intrinsic clearance; format: ADME, Canis lupus familiaris, Microsome; settings: read-out: CLH
[2] = molecular target: T1, Cullin-5 (Homo sapiens) (UniProt Q93034); experiment: Inhibition of cullin5 neddylation in human KYSE-70 cells at 0.3 to 10 uM incubated for 24 hrs by Western blot analysis; format: cell-based; settings: KYSE-70 cell line, dose 0.3-10 µM
T1 sequence (whole entry): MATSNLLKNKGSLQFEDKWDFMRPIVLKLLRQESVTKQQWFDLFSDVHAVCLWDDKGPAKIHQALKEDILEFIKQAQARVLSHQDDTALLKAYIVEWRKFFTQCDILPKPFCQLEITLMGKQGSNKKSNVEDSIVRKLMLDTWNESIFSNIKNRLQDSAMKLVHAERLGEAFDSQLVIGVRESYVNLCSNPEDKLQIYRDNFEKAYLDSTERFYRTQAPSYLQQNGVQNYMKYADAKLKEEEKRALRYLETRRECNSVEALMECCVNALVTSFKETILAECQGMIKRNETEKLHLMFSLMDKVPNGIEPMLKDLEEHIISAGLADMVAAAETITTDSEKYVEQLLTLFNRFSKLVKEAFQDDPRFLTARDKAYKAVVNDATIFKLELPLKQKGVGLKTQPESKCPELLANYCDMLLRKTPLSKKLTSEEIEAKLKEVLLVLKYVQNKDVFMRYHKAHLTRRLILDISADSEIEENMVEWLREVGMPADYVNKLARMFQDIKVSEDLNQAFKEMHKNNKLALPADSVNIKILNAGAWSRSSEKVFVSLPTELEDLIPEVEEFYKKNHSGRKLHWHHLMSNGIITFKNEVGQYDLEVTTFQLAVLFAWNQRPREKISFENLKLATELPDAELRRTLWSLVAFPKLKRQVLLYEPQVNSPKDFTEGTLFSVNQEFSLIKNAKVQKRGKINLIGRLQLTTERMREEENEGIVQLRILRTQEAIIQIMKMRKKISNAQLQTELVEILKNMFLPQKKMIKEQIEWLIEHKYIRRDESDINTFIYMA
How it was run: (§1)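 Cells in 6-well plates were exposed to compound for 24 h. MGC-803 were grown in DMEM and KYSE70 in RPMI 1640, both with 10% FBS at 37 °C and 5% CO2. Lysates were made in RIPA with protease inhibitors and quantified by BCA. 30 μg protein was run on 8% SDS-PAGE and blotted to nitrocellulose. Primary antibodies were applied overnight at 4 °C, then HRP secondaries, with ECL and film detection. GAPDH was the loading control. Run three times.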

[3] = Metabolic stability in human liver microsomes assessed as half life; format: ADME, Microsome
[4] = system: MGC-803; experiment: Induction of p27 accumulation in human MGC-803 cells incubated for 24 hrs by Western blot analysis; format: functional, cell-based; settings: dose 1-10 µM; how it was run: as §1
[5] = system: MGC-803; experiment: Upregulation of NRF2 protein expression in human MGC-803 cells incubated for 24 hrs by Western blot analysis; format: functional, cell-based; settings: dose 1-10 µM
How it was run: (§2)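 Cells were grown at 37 °C in 5% CO2 with 10% FBS, MGC-803 in DMEM and KYSE70 in RPMI 1640. They were exposed to the indicated compound concentrations for 24 h, then lysed in RIPA with protease inhibitors and quantified by BCA. 30 μg of protein was run on 8% SDS-PAGE and blotted to nitrocellulose. Primary antibody was applied overnight at 4 °C, with HRP secondary and ECL film detection. GAPDH served as the loading control; the experiment was done three times.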

[6] = molecular target: Cullin-1 (Homo sapiens) (UniProt Q13616); experiment: Inhibition of cullin1 neddylation in UBC/DCN1 overactivated human MGC-803 cells at 10 uM incubated for 24 hrs by Western blot analysis; format: cell-based; how it was run: as §1
Sequence of Cullin-1 (Homo sapiens) (Q13616 whole entry): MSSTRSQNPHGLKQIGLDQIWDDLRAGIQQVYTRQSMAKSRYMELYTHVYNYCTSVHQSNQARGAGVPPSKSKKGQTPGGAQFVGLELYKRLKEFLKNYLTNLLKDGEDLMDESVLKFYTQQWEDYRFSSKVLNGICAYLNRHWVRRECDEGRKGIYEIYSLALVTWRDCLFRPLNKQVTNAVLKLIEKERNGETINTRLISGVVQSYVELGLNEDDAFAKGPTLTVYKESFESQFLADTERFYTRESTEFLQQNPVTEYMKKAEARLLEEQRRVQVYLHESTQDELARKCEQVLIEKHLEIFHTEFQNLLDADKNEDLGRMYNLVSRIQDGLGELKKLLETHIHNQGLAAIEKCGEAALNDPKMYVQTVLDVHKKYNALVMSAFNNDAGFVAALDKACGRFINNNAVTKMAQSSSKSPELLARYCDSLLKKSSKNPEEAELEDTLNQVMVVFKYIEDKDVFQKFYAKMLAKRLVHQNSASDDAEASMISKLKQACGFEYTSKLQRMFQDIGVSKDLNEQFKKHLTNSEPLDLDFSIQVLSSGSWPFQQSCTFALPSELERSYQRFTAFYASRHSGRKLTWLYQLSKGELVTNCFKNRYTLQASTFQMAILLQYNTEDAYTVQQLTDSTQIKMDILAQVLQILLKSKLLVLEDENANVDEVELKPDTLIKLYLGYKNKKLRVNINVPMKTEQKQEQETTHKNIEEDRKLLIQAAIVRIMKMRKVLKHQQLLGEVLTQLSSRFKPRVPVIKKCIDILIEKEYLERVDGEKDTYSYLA

[7] = Metabolic stability in rat liver microsomes assessed as half life; format: ADME, Microsome
[8] = molecular target: CDK9/cyclin T1 (Homo sapiens) (UniProt O60563+P50750); experiment: Inhibition of C-terminal His6 tagged full length recombinant human CDK9/full length human Cyclin T1 expressed in baculovirus infected Sf21 cells using 5-FAM-ACSYSPTSPSYSPTSPSYSPTSPSKK as substrate at 10 uM incubated for 60 mins in presence of ATP relative to control
How it was run: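 CDK/cyclin complexes were assayed with 3 μM 5-FAM peptide substrate. ATP was 20 μM for CDK1, 30 μM for CDK2, 280 μM for CDK4, 800 μM for CDK6 and 10 μM for CDK9. Buffer was 50 mM HEPES pH 7.5, 0.0015% Brij-35, 10 mM MgCl2 and 2 mM DTT. Reactions ran 60 min at 28 °C and were stopped with EDTA. Caliper conversion values were converted to % inhibition.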

[9] = molecular target: T2, DCN1-like protein 1/NEDD8-conjugating enzyme Ubc12 (Homo sapiens) (UniProt Q96GG9+P61081); settings: dose 500.0 nM, time 1.0 hrs
T2 sequence (P61081 whole entry, looked up): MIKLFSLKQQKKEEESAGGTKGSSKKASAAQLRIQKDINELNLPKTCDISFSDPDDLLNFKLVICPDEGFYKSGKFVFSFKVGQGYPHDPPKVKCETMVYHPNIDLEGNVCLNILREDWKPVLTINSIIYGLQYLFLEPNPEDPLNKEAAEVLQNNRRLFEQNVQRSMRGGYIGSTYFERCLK
T2 sequence (Q96GG9 whole entry, looked up): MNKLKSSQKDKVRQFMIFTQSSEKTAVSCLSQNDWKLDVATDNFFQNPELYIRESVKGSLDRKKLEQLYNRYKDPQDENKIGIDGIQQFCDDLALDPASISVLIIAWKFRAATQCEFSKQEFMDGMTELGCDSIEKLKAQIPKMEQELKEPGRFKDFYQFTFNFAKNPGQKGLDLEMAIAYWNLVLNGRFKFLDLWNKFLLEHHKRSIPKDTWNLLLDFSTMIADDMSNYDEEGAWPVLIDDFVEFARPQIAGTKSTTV

[10] = system: KYSE-70; experiment: Upregulation of NRF2 protein expression in human KYSE-70 cells incubated for 24 hrs by Western blot analysis; format: functional, cell-based; settings: dose 0.3-10 µM; how it was run: as §2
[11] = Metabolic stability in human liver microsomes assessed as intrinsic clearance; format: ADME, Microsome; settings: read-out: CLH
[12] = Metabolic stability in rat liver microsomes assessed as intrinsic clearance; format: ADME, Microsome; settings: read-out: CLH
[13] = molecular target: Cullin-4B (Homo sapiens) (UniProt Q13620); experiment: Inhibition of cullin4B neddylation in UBC/DCN1 overactivated human MGC-803 cells at 0.3 to 10 uM incubated for 24 hrs by Western blot analysis; format: cell-based; settings: dose 0.3-10 µM; how it was run: as §1
Sequence of Cullin-4B (Homo sapiens) (Q13620 whole entry): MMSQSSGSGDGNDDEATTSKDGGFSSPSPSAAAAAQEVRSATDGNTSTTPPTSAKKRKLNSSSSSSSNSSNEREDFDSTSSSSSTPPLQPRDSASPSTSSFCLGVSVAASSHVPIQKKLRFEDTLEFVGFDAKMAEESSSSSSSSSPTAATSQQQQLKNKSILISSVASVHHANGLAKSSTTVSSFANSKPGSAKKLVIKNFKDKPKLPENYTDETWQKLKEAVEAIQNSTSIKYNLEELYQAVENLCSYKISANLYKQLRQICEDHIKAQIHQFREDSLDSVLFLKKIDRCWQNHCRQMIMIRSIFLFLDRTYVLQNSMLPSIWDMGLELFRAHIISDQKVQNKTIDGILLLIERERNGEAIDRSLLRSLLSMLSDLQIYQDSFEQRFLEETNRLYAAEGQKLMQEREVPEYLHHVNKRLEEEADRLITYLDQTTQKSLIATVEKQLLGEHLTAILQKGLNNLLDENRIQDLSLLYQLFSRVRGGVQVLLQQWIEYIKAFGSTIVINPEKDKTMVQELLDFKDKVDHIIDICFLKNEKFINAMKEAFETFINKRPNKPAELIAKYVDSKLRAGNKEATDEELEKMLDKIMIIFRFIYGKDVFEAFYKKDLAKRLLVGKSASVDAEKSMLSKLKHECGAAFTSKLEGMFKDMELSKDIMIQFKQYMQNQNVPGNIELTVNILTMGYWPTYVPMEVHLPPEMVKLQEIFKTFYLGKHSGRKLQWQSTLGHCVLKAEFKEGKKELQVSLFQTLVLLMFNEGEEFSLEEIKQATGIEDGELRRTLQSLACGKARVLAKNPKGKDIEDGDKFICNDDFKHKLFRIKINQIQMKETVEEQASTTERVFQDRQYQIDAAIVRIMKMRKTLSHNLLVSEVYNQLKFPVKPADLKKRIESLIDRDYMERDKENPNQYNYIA

[14] = system: MGC-803; experiment: Induction of ROS generation in human MGC-803 cells at 0.3 uM incubated for 24 hrs by DCFH-DA staining based flow cytometry analysis (reference value: 2.2%); format: functional
[15] = molecular target: T2, DCN1-like protein 1/NEDD8-conjugating enzyme Ubc12 (Homo sapiens); settings: dose 500.0 nM, time 1.0 hrs; remark: listed apart in the source
[16] = system: MGC-803; experiment: Induction of p21 accumulation in human MGC-803 cells incubated for 24 hrs by Western blot analysis; format: functional, cell-based; settings: dose 1-10 µM; how it was run: as §1
[17] = system: MGC-803; experiment: Inhibition of cullin2 neddylation in UBC/DCN1 overactivated human MGC-803 cells at 0.3 to 10 uM incubated for 24 hrs by Western blot analysis; format: cell-based; settings: dose 0.3-10 µM; how it was run: as §1
[18] = system: KYSE-70; experiment: Induction of p27 accumulation in human KYSE-70 cells incubated for 24 hrs by Western blot analysis; format: functional, cell-based; settings: dose 0.3-10 µM; how it was run: as §1
[19] = system: KYSE-70 cell line; experiment: Inhibition of cullin2 neddylation in human KYSE-70 cells at 0.3 to 10 uM incubated for 24 hrs by Western blot analysis; format: cell-based; settings: dose 0.3-10 µM; how it was run: as §1
[20] = molecular target: Cullin-4A (Homo sapiens) (UniProt Q13619); experiment: Inhibition of cullin4A neddylation in human KYSE-70 cells at 0.3 to 10 uM incubated for 24 hrs by Western blot analysis; format: cell-based; settings: KYSE-70 cell line, dose 0.3-10 µM; how it was run: as §1
Sequence of Cullin-4A (Homo sapiens) (Q13619 whole entry): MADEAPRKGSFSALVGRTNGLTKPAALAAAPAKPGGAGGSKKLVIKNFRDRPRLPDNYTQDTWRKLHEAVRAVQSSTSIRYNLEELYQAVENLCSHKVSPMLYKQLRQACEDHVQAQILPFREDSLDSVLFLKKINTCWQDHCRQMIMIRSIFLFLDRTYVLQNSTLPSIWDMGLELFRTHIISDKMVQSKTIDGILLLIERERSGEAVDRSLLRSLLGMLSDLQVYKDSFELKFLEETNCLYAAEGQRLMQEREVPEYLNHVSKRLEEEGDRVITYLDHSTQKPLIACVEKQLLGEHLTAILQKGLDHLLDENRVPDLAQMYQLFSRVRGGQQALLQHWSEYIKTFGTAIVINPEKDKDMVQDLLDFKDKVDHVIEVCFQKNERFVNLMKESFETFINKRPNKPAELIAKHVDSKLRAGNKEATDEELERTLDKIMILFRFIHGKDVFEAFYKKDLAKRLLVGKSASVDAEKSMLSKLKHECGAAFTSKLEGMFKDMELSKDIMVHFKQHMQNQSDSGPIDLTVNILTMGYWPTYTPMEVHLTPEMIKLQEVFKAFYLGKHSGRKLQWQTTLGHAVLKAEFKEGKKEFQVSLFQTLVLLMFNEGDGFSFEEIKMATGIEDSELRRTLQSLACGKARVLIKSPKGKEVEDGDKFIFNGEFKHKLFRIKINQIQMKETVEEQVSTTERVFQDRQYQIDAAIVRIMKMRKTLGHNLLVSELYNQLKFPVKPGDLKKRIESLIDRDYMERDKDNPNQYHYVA

[21] = Metabolic stability in dog liver microsomes assessed as half life; format: ADME, Canis lupus familiaris, Microsome
[22] = molecular target: Cullin-4A (Homo sapiens) (UniProt Q13619); experiment: Inhibition of cullin4A neddylation in UBC/DCN1 overactivated human MGC-803 cells at 0.3 to 10 uM incubated for 24 hrs by Western blot analysis; format: cell-based; settings: dose 0.3-10 µM; how it was run: as §1

In the case of Cc1cc(Sc2nnnn2CCN(C)C)n2nc(SCc3ccc(Cl)cc3)nc2n1.Cl, the CLint scaled [1] is reported as 691 mL/min/kg, the inhibition [2] is reported as “inactive” and the half-life [3] is reported as under 5 min. For the same compound, the Activity [4] was “Dose-Dependent Effect”, the Activity [5] was “Dose-Dependent Effect” and the inhibition [6] was “Active”. For the same compound, the half-life [7] was under 5 min, the inhibition [8] was -8.4% and the inhibition [9] was “Active”. For the same compound, the Activity [10] was “Dose-Dependent Effect”, the CLint scaled [11] was over 348 mL/min/kg and the CLint scaled [12] was 497 mL/min/kg. For the same compound, the inhibition [13] was “inactive”, the Activity [14] was 2.8% and the inhibition [15] was “Active”. For the same compound, the Activity [16] was “Dose-Dependent Effect”, the inhibition [17] was “inactive” and the Activity [18] was “Dose-Dependent Effect”. For the same compound, the inhibition [19] was “inactive”, the inhibition [20] was “inactive” and the half-life [21] was under 5 min. For the same compound, the inhibition [22] was “inactive”.
